In ChEMBL document CHEMBL3351342, “Synthesis and biological evaluation of phenoxyacetic acid derivatives as novel free fatty acid receptor 1 agonists” (Bioorg Med Chem, 2015):
Activity calls are given as the source filed them. The rule behind the calls is not given here.

Legend:
[1] = molecular target: T1, Free fatty acid receptor 1 (Homo sapiens, UniProt O14842); assay: Agonist activity at human FFA1 expressed in CHO cells assessed as ratio of increase in intracellular Ca2+ concentration in compound treated cells at 100 nM to vehicle-treated cells by Fluo-4 AM based fluorescence assay; type: functional, cell-based
T1 sequence (O14842 whole entry): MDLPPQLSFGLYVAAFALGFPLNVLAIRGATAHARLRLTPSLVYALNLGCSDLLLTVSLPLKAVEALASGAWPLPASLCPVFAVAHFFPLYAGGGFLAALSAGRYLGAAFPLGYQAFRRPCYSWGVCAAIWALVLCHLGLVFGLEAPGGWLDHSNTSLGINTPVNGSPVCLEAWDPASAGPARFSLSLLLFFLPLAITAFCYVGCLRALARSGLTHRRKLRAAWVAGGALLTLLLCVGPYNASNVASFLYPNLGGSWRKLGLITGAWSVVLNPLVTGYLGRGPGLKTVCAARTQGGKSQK
Summary of the method: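 Same Fluo-4 Ca2+ flux format in CHO cells stably expressing human FFA1. Single screening concentration of 100 nM. Activity expressed as A/B, the Ca2+ increase in compound-treated wells divided by that in vehicle-treated wells. Three independent experiments.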

[2] = molecular target: T1, Free fatty acid receptor 1; assay: Agonist activity at human FFA1 expressed in CHO cells assessed as increase in intracellular Ca2+ concentration by Fluo-4 AM based fluorescence assay; type: functional, cell-based
Summary of the method: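 CHO cells stably expressing human FFA1 (NM_005303), 30,000 cells/well, cultured overnight at 37 °C in 5% CO2. Loaded with 2.5 µg/mL Fluo-4 AM and 2.5 mmol/L probenecid in HBSS for 90 min at 37 °C, washed, then held 10 min in HBSS with probenecid. Ca2+ rise after adding compound at various concentrations read by fluorimetry. EC50 from curve fitting, mean of three determinations.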

[3] = system: Mus musculus; assay: Hypoglycemic effect in ICR mouse assessed as improvement in glucose intolerance at 20 mg/kg, po dosed 30 mins before oral glucose challenge by oral glucose tolerance test; type: functional, organism-based; design: dose 20 mg/kg
Summary of the method: (§1)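 Male ICR mice, 10 weeks old, fasted 12 h and randomized (n = 6). Single oral dose of 20 mg/kg as a suspension in 0.5% methylcellulose (1.0 mL/kg), given 30 min before an oral glucose load of 2 g/kg (20% solution). Blood glucose read by test strip at −30, 0, 15, 30, 60 and 120 min. AUC0–120 min calculated; mean ± SEM.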

[4] = system: Mus musculus; assay: Hypoglycemic effect in ICR mouse assessed as reduction in glucose AUC (0 to 120 mins) at 20 mg/kg, po dosed 30 mins before oral glucose challenge by oral glucose tolerance test; type: functional; design: scale not given: the % may be the effect or the level left; summary of the method: as §1
[5] = system: Mus musculus; assay: Antihyperglycemic effect in type 2 diabetic C57BL/6 mouse assessed as reduction in blood glucose level at 60 mg/kg, po administered as single dose; type: functional, organism-based; design: dose 60 mg/kg
Summary of the method: (§2)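 Type 2 diabetes model: male C57BL/6 mice on high-fat diet (45% fat) for 4 weeks, STZ 80 mg/kg ip, then high-fat diet for another 4 weeks. Fasting glucose ≥11.1 mmol/L counted as diabetic. Mice fasted 12 h and randomized by weight and glucose (n = 6). Single oral dose of 30–100 mg/kg in 0.5% methylcellulose given 30 min before an oral glucose load of 1 g/kg. Glucose read by strip to 120 min; AUC0–120 min; mean ± SD.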

[6] = system: Mus musculus; assay: Antihyperglycemic effect in type 2 diabetic C57BL/6 mouse assessed as reduction in blood glucose level at 30 to 100 mg/kg, po; type: functional, organism-based; summary of the method: as §2
[7] = Clearance in Sprague-Dawley rat at 1 mg/kg, iv; type: ADME, organism-based; design: dose 1 mg/kg, route intravenous; conditions: in vivo
Summary of the method: (§3)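 Fasted male SD rats (n = 3). Dosed 1 mg/kg iv (0.5 mg/mL, 2 mL/kg) or 1 mg/kg po (1 mg/mL, 1 mL/kg), both in 0.5% methylcellulose. Tail-vein blood in EDTA sampled from 5 min to 36 h. Plasma proteins precipitated with acetonitrile containing internal standard, then analysed by LC-MS/MS. Parameters derived from mean concentrations at each time point.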

[8] = Volume of distribution in Sprague-Dawley rat at 1 mg/kg, iv; type: ADME, organism-based; design: dose 1 mg/kg, route intravenous; conditions: in vivo; summary of the method: as §3
[9] = Half life in Sprague-Dawley rat at 1 mg/kg, iv; type: ADME, organism-based; design: dose 1 mg/kg, route intravenous; conditions: in vivo; summary of the method: as §3
[10] = Half life in Sprague-Dawley rat at 1 mg/kg, po; type: ADME, organism-based; design: dose 1 mg/kg, route oral; conditions: in vivo; summary of the method: as §3
[11] = Cmax in Sprague-Dawley rat at 1 mg/kg, po; type: ADME, organism-based; design: dose 1 mg/kg, route oral; conditions: in vivo; summary of the method: as §3
[12] = Tmax in Sprague-Dawley rat at 1 mg/kg, po; type: ADME, organism-based; design: dose 1 mg/kg, route oral; conditions: in vivo; summary of the method: as §3
[13] = AUC (0 to 8 hrs) in Sprague-Dawley rat at 1 mg/kg, po; type: ADME, organism-based; design: time < 8 hr, dose 1 mg/kg, route oral; conditions: plasma; summary of the method: as §3
[14] = Oral bioavailability in Sprague-Dawley rat at 1 mg/kg; type: ADME, organism-based; conditions: in vivo; summary of the method: as §3

| Ratio [1] | EC50 [2] | SMILES | Activity [3] | also measured |
| --- | --- | --- | --- | --- |
| 1.48 |  | CCc1cc(OCc2cccc(-c3c(C)cc(OCCCS(C)(=O)=O)cc3C)c2)ccc1OC(C)(C)C(=O)O |  |  |
| 1.6 |  | Cc1cc(OCc2cccc(-c3c(C)cc(OCCCS(C)(=O)=O)cc3C)c2)cc(C)c1OC(C)(C)C(=O)O |  |  |
| 3.19 |  | CCc1cc(OCc2cccc(-c3c(C)cc(OCCCS(C)(=O)=O)cc3C)c2)ccc1OCC(=O)O |  |  |
| 6.04 | 121 nM | Cc1cc(OCCCS(C)(=O)=O)cc(C)c1-c1cccc(COc2ccc(OCC(=O)O)cc2)c1 | Active |  |
| 6.18 | 92.6 nM | Cc1cc(OCCCS(C)(=O)=O)cc(C)c1-c1cccc(COc2ccc(OCC(=O)O)c(Cl)c2)c1 | Active |  |
| 1.81 |  | COc1cc(OCc2cccc(-c3c(C)cc(OCCCS(C)(=O)=O)cc3C)c2)ccc1OC(C)(C)C(=O)O |  |  |
| 4.04 | 389 nM | Cc1cc(OCCCS(C)(=O)=O)cc(C)c1-c1cccc(COc2ccc(OC(C)C(=O)O)cc2)c1 (configuration not stated) | Active |  |
| 3.04 |  | CCC(Oc1ccc(OCc2cccc(-c3c(C)cc(OCCCS(C)(=O)=O)cc3C)c2)cc1)C(=O)O (configuration not stated) |  |  |
| 6.42 | 62.3 nM | Cc1cc(OCCCS(C)(=O)=O)cc(C)c1-c1cccc(COc2ccc(OCC(=O)O)c(F)c2)c1 | Active | Activity [4]: 31%; Activity [5]: Active; Activity [6]: Dose-dependent effect; clearance [7]: 1.83 mL/min/kg; Vd [8]: 0.26 L/kg; half-life [9]: 4.15 h; half-life [10]: 3.27 h; Cmax [11]: 1170 ng/mL; Tmax [12]: 1 h; AUC(0-t) at 8 h [13]: 5340 ng·h/mL; bioavailability [14]: 63% |
| 3.04 |  | Cc1cc(OCCCS(C)(=O)=O)cc(C)c1-c1cccc(COc2ccc(OC(C)(C)C(=O)O)c(Cl)c2)c1 |  |  |
| 2.02 |  | COc1cc(OCc2cccc(-c3c(C)cc(OCCCS(C)(=O)=O)cc3C)c2)ccc1OCC(=O)O |  |  |
| 3.06 |  | Cc1cc(OCCCS(C)(=O)=O)cc(C)c1-c1cccc(COc2ccc(OC(C)(C)C(=O)O)c(F)c2)c1 |  |  |
| 2.45 |  | Cc1cc(OCCCS(C)(=O)=O)cc(C)c1-c1cccc(COc2ccc(OC(C)(C)C(=O)O)cc2)c1 |  |  |
| 5.64 | 153 nM | Cc1cc(OCc2cccc(-c3c(C)cc(OCCCS(C)(=O)=O)cc3C)c2)ccc1OCC(=O)O | Active |  |
|  |  | Cc1cc(OCCCS(C)(=O)=O)cc(C)c1-c1cccc(COc2ccc3c(c2)OC[C@H]3CC(=O)O)c1 | Active | Activity [4]: 29.3% |
